Screens (PubChem)
Pf Dd2 inh: inhibitors of Plasmodium falciparum Dd2 growth; activity change, % at 10 µM; AID 1159554; P. falciparum Dd2 growth, SYBR Green, 72 h; stronger effect = lower value; 2.3% of 94,000 active; in the data active = activity change below about -80%; inconclusive = no clear call, values can overlap the other calls
IDH1 R132H inh: inhibitors of human IDH1 R132H; O75874; IDH1 R132H reductase, diaphorase/resazurin fluorescence, 60 min; inhibition, % at 10 µM; 0.18% of 70,000 active; in the data active = inhibition above about 34%; inconclusive = no clear call, values can overlap the other calls; inactive = below about 11%
T cruzi growth-1: T. cruzi proliferation inhibition. T. cruzi beta-gal in NIH3T3, GalScreen luminescence, 90 h. inhibition, % at 8.34 µM. 5.9% of 77,000 active. AID 624255;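 active = mean inhibition above about 93%, with at least 55% of replicates each passing it, limit read from the data, passing the limit was not always enough; inconclusive = only one of those two conditions holds; inactive = neither condition holds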
GASC1 inh: KDM4C (human) demethylase inhibition. inhibition, % at 12.5 µM. Q9H3R0. GST-KDM4C 2-372, H3K9me3 peptide, LANCE TR-FRET. 0.15% of 96,000 active;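 active = mean replicate inhibition above about 25%, with at least 55% of replicates also reaching it, limit read from the data, passing the limit was not always enough; inconclusive = only one of those two conditions met; inactive = neither condition met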
Target sequence (Q9H3R0 2-372 limits assumed): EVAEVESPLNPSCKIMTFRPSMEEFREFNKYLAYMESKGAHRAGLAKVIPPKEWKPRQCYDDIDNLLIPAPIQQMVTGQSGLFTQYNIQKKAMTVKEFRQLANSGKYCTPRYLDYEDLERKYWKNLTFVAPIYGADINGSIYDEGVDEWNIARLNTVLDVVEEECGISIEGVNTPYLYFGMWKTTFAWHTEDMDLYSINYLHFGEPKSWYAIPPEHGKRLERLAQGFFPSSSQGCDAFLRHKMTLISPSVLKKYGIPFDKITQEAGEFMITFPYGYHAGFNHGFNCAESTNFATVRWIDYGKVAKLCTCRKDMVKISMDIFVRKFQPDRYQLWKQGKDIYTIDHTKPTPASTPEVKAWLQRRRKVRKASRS
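Assay system: GST-GASC-1 enzyme fragment 2-372 | Amount: 10 nM enzyme | Medium: HEPES buffer, pH 7.5, plus ascorbate | Reagent: H3K9me3 peptide substrate, Fe(II), 2-oxoglutarate | Doses: Single-point compound screen | Incubation: 30 min demethylation and 1 h detection at room temperature | Measured by: LANCE TR-FRET, excitation 340 nm, emissions 618 and 671 nm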
T cruzi growth-2: blocks T. cruzi growth in NIH3T3 host cells | inhibition, % at 8.35 µM | T. cruzi beta-gal in NIH3T3, GalScreen luminescence, 90 h | shares compounds with T cruzi growth-1 | 72% of 5,600 active;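 active = mean replicate inhibition above about 95% and at least 55% of replicates individually reaching it, limit read from the data; inconclusive = only one of the two criteria is met; inactive = neither criterion is met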
T cruzi growth-3: Trypanosoma cruzi proliferation inhibition; shares compounds with T cruzi growth-1; 21% of 5,600 active; T. cruzi beta-gal in NIH3T3, GalScreen luminescence, 90 h; inhibition, % at 2.09 µM;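 active = mean inhibition above about 95%, with at least 55% of replicates also reaching it, limit read from the data; inconclusive = meets just one of the two conditions; inactive = meets neither condition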
NIH3T3 tox: cytotoxicity in mouse NIH/3T3 fibroblasts | shares compounds with T cruzi growth-1 | NIH/3T3 viability, CellTiter-Glo ATP luminescence, 90 h | cytotoxicity (signal decrease), % at 8.35 µM | 14% of 5,600 active;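 active = mean signal decrease across replicates above about 35% based on untreated-well scatter, with enough replicates individually passing, limit read from the data; inconclusive = no rule stated though some were filed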
3T3 cytotox 2: kills mouse NIH/3T3 fibroblasts; shares compounds with T cruzi growth-1; NIH/3T3 viability, CellTiter-Glo ATP luminescence, 90 h; inhibition, % at 24.9 µM; 56% of 5,600 active;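 active = mean loss of cell viability signal at or above a set limit, and enough replicates individually reaching it; inconclusive = meets only the mean limit or only the replicate share; inactive = meets neither condition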
A number is an active result. An excerpt weighted towards active compounds, which were near 5.8% of everything screened.

Results for CCCC#Cc1ccc([C@@H]2[C@H](C#N)N(C(=O)C3CCCC3)[C@H]2CO)cc1 ?
Pf Dd2 inh: inactive; T cruzi growth-1: 99.3; GASC1 inh: inactive; T cruzi growth-2: 97.9; T cruzi growth-3: 106.4; NIH3T3 tox: inactive; 3T3 cytotox 2: 78.1

Results for C[C@@H]1CN([C@H](C)CO)S(=O)(=O)c2ccc(C#Cc3ccccn3)cc2O[C@H]1CN(C)Cc1cccc(F)c1 ?
Pf Dd2 inh: inactive; IDH1 R132H inh: inactive; T cruzi growth-1: 121.2; GASC1 inh: inactive; T cruzi growth-2: 103.0; T cruzi growth-3: inactive; NIH3T3 tox: inconclusive; 3T3 cytotox 2: 80.8

How did CC1(C)CC(=O)C2=C(C1)N(c1ccccc1)C(=O)C2(NC(=O)c1cccnc1)C(F)(F)F (stereo unspecified) do in these assays?
IDH1 R132H inh: inactive

What do the screens show for `CN1C(=O)c2cc(NS(=O)(=O)c3ccc(F)cc3)ccc2OC[C@H]2O[C@H](CC(=O)O)CC[C@H]21`?
Pf Dd2 inh: inactive; T cruzi growth-1: 97.4; GASC1 inh: inactive; T cruzi growth-2: inconclusive; T cruzi growth-3: inactive; NIH3T3 tox: inactive; 3T3 cytotox 2: inactive

What do the screens show for `CCC(=O)N1CCCCN2[C@H](CO)[C@H](c3ccc(C#CCOC)cc3)[C@H]2C1`?
Pf Dd2 inh: inactive; T cruzi growth-1: inactive; GASC1 inh: inactive

Results for CC(C)NC(=O)N1CCCCN2[C@H](C1)[C@H](c1ccc(C#Cc3ccccc3F)cc1)[C@@H]2CO ?
Pf Dd2 inh: inactive; T cruzi growth-1: inactive; GASC1 inh: inactive

What do the screens show for `OC[C@@H]1[C@H](c2ccc(-c3ccc(F)cc3)cc2)[C@@H]2CN(CCC(F)(F)F)CCCCN12`?
Pf Dd2 inh: inactive; T cruzi growth-1: inconclusive; GASC1 inh: inactive; T cruzi growth-2: 105.1; T cruzi growth-3: inactive; NIH3T3 tox: 40.5; 3T3 cytotox 2: 104.7
